# AHR act = AHR activators, primary screen, cell-based, luminescence, luciferase reporter, human | activation, % at 5 µM | hit rate 2.5% among 320,000 | AID 2796, 2010 | AHR-responsive luciferase reporter cells; in the data active = activation above about 47%;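 note: 0% = vehicle wells and 100% = reference agonist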
# procasp7 counter = procaspase-7 activators, primary screen, counter-screen for procaspase-3 activator project, biochemical, absorbance, HTS, human. recombinant procaspase-7, Ac-DEVD-pNA absorbance 405 nm; D23A/D198A/D206A triple mutant, cannot self-cleave; scale: DMSO 0, 5 µM enzyme 100. activation, % at 8.5 µM. hit rate 0.093% among 330,000. AID 463210, 2010;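 active = percent activation above the screen-wide mean plus 3 SD, cut at about 25% in these data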
# Target sequence (P55210 whole entry D23A/D198A/D206A): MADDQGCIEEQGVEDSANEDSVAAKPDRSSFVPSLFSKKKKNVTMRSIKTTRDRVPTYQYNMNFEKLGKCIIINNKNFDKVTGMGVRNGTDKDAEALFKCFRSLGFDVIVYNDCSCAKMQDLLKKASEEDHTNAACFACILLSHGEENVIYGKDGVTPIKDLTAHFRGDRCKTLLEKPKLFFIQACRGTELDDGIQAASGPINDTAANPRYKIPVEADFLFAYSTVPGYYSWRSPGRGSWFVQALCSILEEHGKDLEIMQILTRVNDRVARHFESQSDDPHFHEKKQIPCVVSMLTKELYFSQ
#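 System: Procaspase-7 triple mutant (PC-7 D3A); measure: % activation from two-timepoint absorbance difference, scaled to controls; times: 1 h compound preincubation, 2 h substrate cleavage, 25 °C; also added: Ac-DEVD-pNA substrate, 400 µM as added; measured by: Epi-absorbance of released pNA at 405 nm, two timepoints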
# procasp3 activ = activators of human procaspase-3 D3A mutant, primary screen, biochemical, absorbance, PC-3 D3A mutant, single concentration. recombinant procaspase-3 D3A, Ac-DEVD-pNA absorbance 405 nm. activation, % at 8.5 µM. hit rate 0.11% among 330,000;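 active = activation above the mean of all tested compounds plus 3 SD, cut at about 21% in these data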;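 note: 0% = DMSO alone and 100% = DMSO wells spiked with extra 5 µM PC-3 D3A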
# Target sequence (P42574 whole entry D9A/D28A/D175A): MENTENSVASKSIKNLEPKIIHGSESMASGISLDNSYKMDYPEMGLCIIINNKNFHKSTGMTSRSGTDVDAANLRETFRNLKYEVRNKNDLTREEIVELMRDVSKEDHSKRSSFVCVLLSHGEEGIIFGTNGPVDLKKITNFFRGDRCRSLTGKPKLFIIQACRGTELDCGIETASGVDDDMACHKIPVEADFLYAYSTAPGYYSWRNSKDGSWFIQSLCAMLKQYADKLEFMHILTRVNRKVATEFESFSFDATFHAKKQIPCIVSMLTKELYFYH
#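 Assay system – Procaspase-3 D3A mutant, all three cleavage aspartates alanine · Controls – DMSO-only low control, 5 µM PC-3 D3A high control · Schedule – 1 h compound preincubation, 2 h substrate hydrolysis at 25 °C · Signal – 405 nm absorbance of p-nitroaniline, reads at 0 and 120 min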
# PolyA inh = polyadenylation inhibitors in yeast reporter cells, primary screen, luminescence, S. cerevisiae. S. cerevisiae SKY197-pL101 polyadenylation reporter, beta-gal luminescence; efflux-impaired pdr1/pdr3 knockout yeast; score 100 = 6 SD above DMSO. activity score, % at 12 µM. hit rate 0.02% among 300,000. AID 1875, 2009;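 active = lowest replicate activity score at least 50, where 100 means six control SD above control mean; inconclusive = lowest score under 50 but half or more replicates reach 50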;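 note: yeast exposed to compound for 9 h at 30 °C; higher score means more reporter readthrough which indicates perturbed polyadenylation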
# The depositor's hits bear a star; ? = inconclusive; . = not tested or not shown. An excerpt weighted towards active compounds, which were near 2.6% of everything screened.
SMILES,AHR act,procasp7 counter,procasp3 activ,PolyA inh
CCC(=O)Nc1c(-c2ccc3ccccc3c2)nc2ccccn12,50*,-2,-2,13
O=C(Nc1ccc(Cl)c(Cl)c1)c1cccnc1,71*,7,-3,-11
CN(C)c1ccc(/C=C2\SC(N3CCCCC3)=NC2=O)cc1,24,-21,-20,19
Cc1cc(C)nc(/N=C2\NC(=O)CC(C(=O)O)N2c2ccc(Oc3ccccc3)cc2)n1 (stereo not drawn),-3,8,-4,1
Cc1cc(Cl)nc(-c2ccccc2)n1,1,3,11,-18
COc1ccc(-c2cc(-c3cc(F)ccc3O)[nH]n2)cc1OC,50*,-6,3,-8
COc1ccc(/C=C/C(=O)Nc2cc(C(F)(F)F)ccc2Cl)cc1,39,9,2,0
O=C1Nc2ccc(Br)cc2/C1=C/C(=O)c1ccc2c(c1)OCO2,70*,-3,-8,-36
Oc1[nH]c2ccccc2c1/C=N/c1nccs1,53*,-9,-28,-7
Cc1oc2ccc(OCC(N)=O)cc2c1C(=O)OC(C)C,59*,-7,4,-9
Cc1ccc(C2=NS(=O)(=O)N(C)C(C(=O)Nc3ccc4c(c3)OCO4)=C2)cc1,53*,5,-4,-11
CS(=O)(=O)c1ccc2nc(NC(=O)CCC(=O)c3cccs3)sc2c1,52*,3,-6,4
Cc1ccccc1-n1ccnc1SCC(=O)Nc1cccc(S(=O)(=O)NC2=NCCC2)c1,2,-2,3,.
Cc1cc(/C=C(\C#N)C(=O)Nc2ccccc2F)c(C)[nH]1,66*,-4,-8,-4
CCN(C(=O)c1cnc(NC(C)C)cc1C(F)(F)F)c1ccc(Cl)cc1,-3,-1,-10,-2
NS(=O)(=O)c1ccc(CCNC(=O)C(=O)NCC2OCCN2S(=O)(=O)c2ccc(Cl)cc2)cc1 (stereo not drawn),0,-5,3,0
COc1ccc(NC(=O)c2cccc3ccccc23)cc1,52*,-3,-1,-22
CCC(C)Sc1cc(C(F)(F)F)c(C(=O)Nc2ccc(Cl)cc2)cn1 (stereo not drawn),59*,6,3,20
Cc1nc2ccccc2c2nc3ccccc3n12,36,8,-2,-9
c1ccc(-c2nccc(-c3ccc4c(c3)OCO4)n2)cc1,79*,8,3,-10
Cn1c(=S)n(/N=C/c2ccc3c(c2)OCO3)c2ccccc21,58*,-14,-7,.
C=CCOn1c(=O)c(-c2ccc(F)cc2)[n+]([O-])c2ccccc21,.,.,.,-11
CCOc1ccccc1N(CC(=O)NC1CCCCC1)S(=O)(=O)c1ccc(C)cc1,8,-9,6,-9
O=C(Nc1ccccc1Oc1cccnc1)C1CCCN(C/C=C/c2ccccc2)C1 (stereo not drawn),.,.,.,2
Fc1cccc2sc(Nc3nc4c(F)cccc4s3)nc12,34,13,7,6
SMILES,AHR act,procasp7 counter,procasp3 activ,PolyA inh
NC(N)=Nc1nc(-c2ccccc2)c2ccccc2n1,68*,-3,-10,-8
O=C(c1ccco1)N1CCN(c2ncnc3c(-c4ccccc4)nsc23)CC1,66*,-1,-4,-8
Nc1c(C(=O)O)sc2nc3c(cc12)CCCC3,4,-5,-6,-20
Clc1ccc(-c2csc(Nc3cccnc3)n2)cc1,81*,8,0,-6
FC(F)(F)c1cccc(-c2nnc(-c3ccccc3)c(N3CCOCC3)n2)c1,2,2,-1,-4
COc1ccc(/C=N/n2c(=S)n(C)c3ccccc32)cc1OC,7,8,2,-4
O=C(/C=C/c1ccc(Cl)c([N+](=O)[O-])c1)NCc1cccnc1,60*,1,2,2
COc1ccnc(CSC(N)=Nc2cccc(C(F)(F)F)c2)c1,55*,-21,-16,5
Nc1c(C(=O)c2ccc(Br)s2)oc2ccccc12,68*,-21,-31,-13
CC(C)(C)NC(=O)COC(=O)CCC(=O)c1cccs1,0,3,-1,-1
CCOC(=O)c1c(C)[nH]c(C(=O)OCC(=O)NC2(C#N)CCCCC2)c1C,4,5,11,-11
O=C(Nc1ccc(-c2nc3c(ccc4ccccc43)o2)cc1)c1ccco1,67*,0,0,-7
O=S(=O)(NCC(c1ccco1)N1CCc2ccccc2C1)c1ccc(Br)cc1 (stereo not drawn),-1,0,11,-17
O=C(Nc1cccnc1)Nc1cccc(F)c1,46,9,-7,3
Oc1ccc(-c2nc3ccccc3s2)cc1,55*,2,2,21
CN1N=C2c3ccccc3CCCC2C1c1ccc(F)cc1 (stereo not drawn),49*,-1,0,-33
COc1cc2c(cc1NC(=O)COC(=O)[C@@H](NC(=O)c1ccccc1)C(C)C)oc1ccccc12,49*,0,6,8
Cn1cc(/C=N/NC(=O)c2cccc([N+](=O)[O-])c2)c2ccccc21,69*,4,-14,7
CC1CCN(c2nc3nonc3nc2Nc2ccc(F)cc2)CC1,50*,-5,0,0
Cc1ccc(O)c(-c2cc3ccccc3[nH]2)c1,49*,-1,2,-17
Cc1nnc(NC(=O)CSc2ccc3nnc(-c4ccccn4)n3n2)s1,0,4,1,-2
Cc1nn(-c2ccc(F)cc2)c(Cl)c1C(=O)N(C)CC(=O)Nc1cccc(F)c1,1,7,1,11
CC(C)N(CCNC(=O)C1CCCN(c2ncnc3c2nc2n3CCCCC2)C1)Cc1ccccc1 (stereo not drawn),-2,7,7,1
CC1(C)CC(=O)C=C(Nc2ccc(Cl)c(Br)c2)C1,68*,-3,-1,11
CCN1CCN(C(=O)c2cc3cc(F)ccc3[nH]2)CC1,65*,4,6,-6
SMILES,AHR act,procasp7 counter,procasp3 activ,PolyA inh
CCOC(=O)c1[nH]c2ccccc2c1NC(=S)Nc1ccccc1,49*,-11,-7,7
CCOc1ccccc1Nc1ncnc2ccc(Br)cc12,76*,21,16,-19
CC(C)Cc1nc(SCc2cccnc2)c2c(=O)n(C)c(=O)n(C)c2n1,18,0,-5,26
CCCc1nnc(NC(=O)CSc2nnc(-c3ccco3)n2C)s1,2,7,4,2
Cc1ccccc1N=Nc1c(O)[nH]c2ccccc12,48*,-14,-9,-6
NC(=O)c1ccccc1-c1nc(-c2ccccc2)no1,15,-7,-3,12
COc1cc(OC)c(C(=O)Nc2cc(Cl)ccc2-n2cncn2)cc1OC,59*,3,-5,0

# Screening results (PubChem)
